Screening results as filed in PubChem BioAssay.
Most compounds without a hit are left out; they make up all but 2.2% or so of the library.
COUP-TFII inh = inhibitors of human COUP-TFII (NR2F2); P24468; HEK293T NGFI-A luciferase reporter, luminescence; inhibition, % at 8.6 µM; hit rate 0.7% among 370,000; AID 686940;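 active = inhibition above a per-plate cutoff, mean inhibition of test wells between control levels plus 3 SD, cut at about 38% in these data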;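 also: cells cotransfected with COUP-TFII expression vector driving the NGFI-A reporter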
NR2E3 ag-1 = NR2E3 (human) agonism. hit rate 0.12% among 320,000. inhibition of corepressor binding, % at 4.78 µM. Q9Y5X4. GST-NR2E3/biotin-RetCOR TR-FRET, 1536-well;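 active = percent inhibition above the cutoff of mean plus 3 SD of all tested compounds, set per screening campaign, cut at about 20% in these data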
Target sequence (Q9Y5X4 whole entry, looked up): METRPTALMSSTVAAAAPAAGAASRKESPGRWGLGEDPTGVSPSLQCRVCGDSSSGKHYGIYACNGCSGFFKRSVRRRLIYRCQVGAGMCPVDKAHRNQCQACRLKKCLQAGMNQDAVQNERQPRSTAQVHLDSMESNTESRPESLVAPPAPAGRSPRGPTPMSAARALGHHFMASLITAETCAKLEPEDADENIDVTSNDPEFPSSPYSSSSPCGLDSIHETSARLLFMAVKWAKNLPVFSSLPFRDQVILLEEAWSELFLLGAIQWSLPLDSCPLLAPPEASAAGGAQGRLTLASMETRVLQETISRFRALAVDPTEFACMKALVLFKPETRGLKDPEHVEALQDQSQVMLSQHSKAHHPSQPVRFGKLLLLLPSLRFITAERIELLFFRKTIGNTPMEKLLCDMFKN
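Test system: GST-NR2E3 and biotin-RetCOR proteins | Quantity: 1.35 nM GST-tagged NR2E3 final | Medium: Tris pH 7.5 | Also added: 7 nM biotin-RetCOR | Dosing: Compound at 4.8 µM, single dose | Timing: 5 h at 4 °C | Detection: Time-resolved FRET | Read-out basis: Percent inhibition | Benchmarks: Biotin wells as high control, 0.6% DMSO wells as low control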
GalR3 antagonist = blocks the human galanin receptor 3. O60755. HEK293 GalR3-CNG cAMP membrane potential fluorescence; galR3 body fused to GalR1 C-terminus. inhibition, % at 3 µM. hit rate 0.44% among 360,000;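 active = inhibition above the screen-wide average plus 3 SD, cut at about 13% in these data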;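 also: forskolin and galanin both at EC90 stimulate the cells; cAMP rise reported by CNG channel membrane potential dye signal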
Target sequence (O60755 1-299 limits assumed): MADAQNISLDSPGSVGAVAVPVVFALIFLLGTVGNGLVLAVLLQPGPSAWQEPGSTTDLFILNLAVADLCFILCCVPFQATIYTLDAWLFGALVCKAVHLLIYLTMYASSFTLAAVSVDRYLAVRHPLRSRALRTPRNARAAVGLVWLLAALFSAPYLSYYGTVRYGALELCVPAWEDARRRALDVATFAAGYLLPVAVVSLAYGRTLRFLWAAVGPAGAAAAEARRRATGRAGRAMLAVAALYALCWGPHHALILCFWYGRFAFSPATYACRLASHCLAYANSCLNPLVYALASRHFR
SMARCA2 activ = activators of SMARCA2 function; MG213 cells, MMTV-luciferase reporter, dexamethasone, overnight; activation, % at 9.1 µM; hit rate 1% among 370,000; AID 652017; in the data active = activation above about 7.8%
NR2E3 ag-2 = human photoreceptor-specific nuclear receptor agonism; AID 602229; inhibition of corepressor binding, % at 3.98 µM; CHO-S Gal4-NCOR/VP16-NR2E3 two-hybrid, luciferase; hit rate 0.35% among 360,000;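 active = inhibition above the mean of all tested compounds plus 3 SD, cut at about 70% in these data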;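 also: higher means lower luciferase signal from less NR2E3 corepressor binding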
NR2E3 ag conf = NR2E3 agonism confirmed in two-hybrid assay | shares compounds with NR2E3 ag-2 | CHO-S mammalian two-hybrid NR2E3-NCOR, luciferase luminescence | inhibition, % at 3.98 µM | hit rate 51% among 2,300;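 active = average inhibition above a cutoff equal to the mean inhibition of all tested compounds plus one SD, cut at about 70% in these data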
VP16 counter = GAL4-VP16 reporter inhibition in NR2E3 agonist counterscreen | shares compounds with NR2E3 ag-2 | CHO-S GAL4-VP16 luciferase reporter, luminescence | inhibition, % at 3.98 µM | hit rate 29% among 2,300;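 active = mean inhibition above a cutoff equal to the average over all tested compounds plus one standard deviation, cut at about 70% in these data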;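 also: luciferase from a UAS reporter driven by GAL4-VP16 transactivation; higher means less reporter light so more repression of VP16 activity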
GalR3 antag conf = GalR3 (human) antagonism, confirmation; shares compounds with GalR3 antagonist; HEK293 GalR3 CNG cAMP biosensor, membrane potential fluorescence; galR3 fused to GalR1 carboxy tail; challenged with forskolin and galanin at EC90; inhibition, % at 3 µM; hit rate 59% among 1,600; AID 652245;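 active = inhibition above the primary screen's cutoff, the mean inhibition of all screened compounds plus 3 SD, cut at about 13% in these data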
HEK-CNG parental = acts as nonspecific agonist in parental HEK-CNG cells; activation, % at 3 µM; HEK293-CNG parental cells, cAMP membrane potential fluorescence; normalised: DMSO wells 0%, forskolin wells 100%; hit rate 10% among 1,600; shares compounds with GalR3 antagonist; in the data active = activation above about 1.3%
SMARCA2 act conf = confirmation of SMARCA2 (BRM) function activators | hit rate 30% among 3,500 | activation, % at 9.1 µM | shares compounds with SMARCA2 activ | MG213 cells, MMTV-luciferase with dexamethasone, luminescence, overnight; MG213 cells expressing E1A, Rb sequestered; DMSO wells 0%, reference activator 100%;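 active = activation above its plate's cutoff, the mean activation of tested wells plus 3 SD, cut at about 7.9% in these data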
GAL4-VP16 Luc = counter-screen for SMARCA2 activators: GAL4-VP16 luciferase reporter activation; activation, % at 9.1 µM; hit rate 41% among 3,500; shares compounds with SMARCA2 activ; AID 686939; HEK293 GAL4-VP16 pG5luc reporter, luciferase luminescence; scaled: DMSO wells 0%, SAHA wells 100%;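 active = activation above the solvent-only control well mean plus 3 SD, averaged across control plates, cut at about 5.2% in these data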
Gal4-VP16 ctr = VP16 inhibition counter-screen for COUP-TFII; shares compounds with COUP-TFII inh; HEK293 Gal4-VP16 luciferase reporter, luminescence; inhibition, % at 8.5 µM; hit rate 25% among 2,500; AID 687007; in the data active = inhibition above about 13%
COUP-TFII conf = confirmation of human COUP-TFII (NR2F2) inhibitors; hit rate 45% among 2,500; AID 687008; inhibition, % at 8.5 µM; shares compounds with COUP-TFII inh; HEK293 NGFI-A luciferase reporter, luminescence;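 active = mean inhibition over three repeats above a set limit taken from the earlier primary screen, cut at about 38% in these data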
Each line names hits and unclear results; the compound was inactive in the other large screens (follow-up assays come after a bar, where shown).

CC(=O)OCC12CC(OC(=O)CC(C)C)C(C)=CC1OC1C(O)C(OC(C)=O)C2(C)C12CO2 (stereo unspecified)	COUP-TFII inh 92, NR2E3 ag-2 101 (no result: NR2E3 ag-1) | NR2E3 ag conf 100 | VP16 counter 99
O=C1Nc2ccccc2/C1=C/c1cnc[nH]1	none | NR2E3 ag conf inactive | VP16 counter inactive
O=c1[nH]c(=S)[nH]c(O)c1N=Nc1ccc2c(c1)OCCO2	none
CC(C)(C)c1cc(C=C(C#N)C#N)cc(C(C)(C)C)c1O	GalR3 antagonist 27, NR2E3 ag-2 92 | NR2E3 ag conf 86 | VP16 counter 89 | GalR3 antag conf 18 | HEK-CNG parental 15
O=c1[nH]c2ccccc2n1C1CCN(C(c2ccccc2OC(F)(F)F)c2nnnn2-c2ccc3c(c2)OCCO3)CC1 (stereo unspecified)	none (no result: NR2E3 ag-1) | NR2E3 ag conf inactive | VP16 counter inactive
Cc1cc(N2CCNC[C@H]2C)ccc1N1CC[C@@H](O)C1	none (no result: NR2E3 ag-1, NR2E3 ag-2)
O=c1[nH]c2ccccc2n1C1CCN(C(c2ccccc2)c2nnnn2-c2ccc3c(c2)OCCO3)CC1 (stereo unspecified)	none (no result: NR2E3 ag-1)
c1ccc(Cc2cnc(N3CCNCC3)nc2)cc1	none (no result: NR2E3 ag-1, NR2E3 ag-2)
C[C@H]1CNCCN1c1ccc(N2CC[C@H](O)C2)c(C#N)c1	none (no result: NR2E3 ag-1, NR2E3 ag-2)
CCOc1ccc(-c2c(C)n(-c3ccc(OCC)cc3)c3[n+]2CCCCC3)cc1	COUP-TFII inh 90, GalR3 antagonist 19 | NR2E3 ag conf 97 | VP16 counter inactive
CN(C)C(=S)SSC(=S)N(C)C	SMARCA2 activ 15, NR2E3 ag-2 95 (no result: GalR3 antagonist) | NR2E3 ag conf inactive | VP16 counter inactive | SMARCA2 act conf inactive | GAL4-VP16 Luc 16
Cc1ccccc1-n1c(/C=C/c2ccccn2)nc2ccccc2c1=O	none
COC(=O)C1=C(c2ccc(OC(F)(F)F)cc2)C[C@@H]2CC[C@H]1N2C(=O)N1CCc2cc(OC)c(OC)cc2C1	none (no result: NR2E3 ag-1, NR2E3 ag-2)
O=C(NCCN1CCC2(CC1)C(=O)NCN2c1ccccc1)c1cccc(F)c1	none (no result: NR2E3 ag-1, NR2E3 ag-2)
N#Cc1ccc(NC(=S)N2Cc3cc(Br)ccc3-n3nncc3C2)cc1	none (no result: NR2E3 ag-1, NR2E3 ag-2)
O=c1[nH]sc2cc(F)ccc12	SMARCA2 activ 13 (no result: NR2E3 ag-1) | NR2E3 ag conf inactive | VP16 counter inactive | SMARCA2 act conf 11 | GAL4-VP16 Luc inactive
CC(C)(C)NC(=O)CN1C(=O)[C@@H](Cc2c[nH]c3ccccc23)N=C(c2ccccc2)c2ccccc21	none (no result: NR2E3 ag-1, GalR3 antagonist, NR2E3 ag-2)
COC1C(OC(=O)c2ccc(C)[nH]2)C(O)C(Oc2ccc3c(O)c(NC(=O)c4ccc(O)c(CC=C(C)C)c4)c(=O)oc3c2Cl)OC1(C)C (stereo unspecified)	NR2E3 ag-2 81 | NR2E3 ag conf inactive | VP16 counter inactive
CN1C2CCC1/C(=C/c1ccccn1)C(=O)/C2=C\c1ccccn1	COUP-TFII inh 63, NR2E3 ag-2 88 | NR2E3 ag conf 100 | VP16 counter inactive | Gal4-VP16 ctr 68 | COUP-TFII conf 85
CSCCC(c1nnnn1-c1ccc2c(c1)OCCO2)N1CCC(n2c(=O)[nH]c3ccccc32)CC1 (stereo unspecified)	none (no result: NR2E3 ag-1) | NR2E3 ag conf inactive | VP16 counter inactive
O=C1NC2C(=CC(O)C(O)C2O)c2cc3c(c(O)c21)OCO3 (stereo unspecified)	COUP-TFII inh 91, NR2E3 ag-2 102 (no result: NR2E3 ag-1) | NR2E3 ag conf 100 | VP16 counter 99 | Gal4-VP16 ctr 25 | COUP-TFII conf 84
COC(=O)C1C(c2ccc(I)cc2)CC2CCC1N2C (stereo unspecified)	none (no result: NR2E3 ag-1, NR2E3 ag-2)
S=P(c1ccccc1)(c1ccccc1)c1c[n+](Cc2ccccc2)c2ccccn12	none (no result: NR2E3 ag-1, GalR3 antagonist, SMARCA2 activ, NR2E3 ag-2)
CC(C)CC(NC(=O)CCCNC(=O)CCC(=O)OC1O[C@H]2OC3(C)CC[C@H]4[C@H](C)CCC(C1C)C24OO3)C(=O)O (stereo partly specified)	COUP-TFII inh 46, NR2E3 ag-2 94 | NR2E3 ag conf 91 | VP16 counter 74 | Gal4-VP16 ctr inactive | COUP-TFII conf 45
CC(c1ccccc1)n1cc(C(=O)NC2CCCC2)nn1 (stereo unspecified)	none (no result: NR2E3 ag-1, GalR3 antagonist, NR2E3 ag-2)
COc1ccc2c(c1)/C(=C/c1cnc[nH]1)C(=O)N2	SMARCA2 activ 17, NR2E3 ag-2 81 | NR2E3 ag conf 86 | VP16 counter inactive | SMARCA2 act conf 11 | GAL4-VP16 Luc inactive
CC1C(OC(=O)CCC(=O)NC(C)(C)CO)O[C@H]2OC3(C)CC[C@H]4[C@H](C)CCC1C24OO3 (stereo partly specified)	COUP-TFII inh 46, NR2E3 ag-2 97 | NR2E3 ag conf 95 | VP16 counter 75 | Gal4-VP16 ctr inactive | COUP-TFII conf 50
COC(=O)C1C(c2ccc(Cl)cc2)CC2CCC1N2C (stereo unspecified)	none (no result: NR2E3 ag-1, NR2E3 ag-2)
N#CC1c2ccccc2-n2nncc2CN1Cc1cc(Cl)cc(Cl)c1 (stereo unspecified)	COUP-TFII inh 84, NR2E3 ag-2 88 (no result: NR2E3 ag-1) | NR2E3 ag conf 79 | VP16 counter 71 | Gal4-VP16 ctr 56 | COUP-TFII conf 64
O=c1[nH]c(O)c(N=Nc2ccc3c(c2)OCCO3)c(=O)[nH]1	COUP-TFII inh 82 | NR2E3 ag conf inactive | VP16 counter inactive | Gal4-VP16 ctr inactive | COUP-TFII conf 64
